Shown are actives, neighbours in structure and some others; about 2.3% of the full set was active somewhere.
C2C12 statin: protects C2C12 myotubes from simvastatin toxicity. ATP luminescence, 48 h; scaled: DMSO 0, geranylgeraniol control 100. rescue of ATP level, % at 7.49 µM. 330,000 tested, 0.78% active;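 active = mean ATP rescue above about 67%, or every replicate alone reaching that limit, limit read from the data, passing the limit was not always enough; inconclusive = no clear call, values can overlap the other calls; inactive = mean under the limit and some replicate under it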;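 also: myotubes were challenged with 10 µM simvastatin during compound exposure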
PDI inh: PDI (human) enzyme inhibition; P07237; PDI insulin aggregation turbidity, A650, 90 min; inhibition, % at 10 µM; 350,000 tested, 0.052% active; AID 588391;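 active = mean inhibition across replicates of 30% or more, whatever share of single replicates reach that level; inconclusive = mean inhibition below 30% while every single replicate reaches 30%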
Cneo AK release: Cryptococcus neoformans lysis via adenylate kinase release; lysis activity, % at 15 µM; C. neoformans lysis, adenylate kinase release luminescence, 4 h; normalised: neutral wells 0, clomiphene wells 100; 360,000 tested, 0.2% active;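 active = mean lysis activity across replicates of at least 80%, whatever share of replicates individually reach that level; inactive = mean lysis activity below 80%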
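Assay system: log-phase C. neoformans yeast / Quantity: yeast cell density of 5 × 10^6 cells/mL / Medium: fresh YPD growth medium / Compound: single dose / Timing: static 4 h at 37 °C with compound, 1 h detection / Measured by: adenylate kinase release luminescence / Read-out: lysis from increased AK signal / Benchmarks: Clomiphene as positive lysis control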
DENV2 CPE: DENV2-induced cell death inhibition | DENV2-infected cells, cytopathic effect rescue, plate reader | CPE inhibition, % at 9.99 µM | 350,000 tested, 1.7% active; in the data active = CPE inhibition above about 20%, passing the limit was not always enough; inconclusive = no clear call, values can overlap the other calls; tested in BHK-21 cells;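 also: 0% = median of neutral control wells and 100% = median of positive control wells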
CFTR F508del cor: CFTR F508del correction in bronchial cells; CFBE cells, YFP halide quenching; stimulated with forskolin plus potentiator P3; % fluorescence drop versus neutral controls; AID 720511; activity (quench increase), % at 7.58 µM; 350,000 tested, 0.36% active;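 active = mean added fluorescence quench of at least 8% versus neutral control, with both replicates also reaching 8%; inconclusive = only one of the mean or replicate conditions met; inactive = mean below 8% and not both replicates reaching 8%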;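 also: cells transiently co-express mutant CFTR-F508del with the halide-sensitive YFP; corrector assay measuring rescue of mutant channel to the surface after 24 h compound exposure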
ERp5 inh: blocks human ERp5 reductase activity on insulin. Q15084. ERp5 insulin aggregation, absorbance 650 nm, 90 min. inhibition, % at 9.99 µM. 350,000 tested, 0.05% active. AID 651711;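 active = mean replicate inhibition above about 25%, with every replicate also reaching it, limit read from the data, passing the limit was not always enough; inconclusive = only one of those two criteria met; inactive = neither criterion met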
Target sequence (Q15084 whole entry, looked up): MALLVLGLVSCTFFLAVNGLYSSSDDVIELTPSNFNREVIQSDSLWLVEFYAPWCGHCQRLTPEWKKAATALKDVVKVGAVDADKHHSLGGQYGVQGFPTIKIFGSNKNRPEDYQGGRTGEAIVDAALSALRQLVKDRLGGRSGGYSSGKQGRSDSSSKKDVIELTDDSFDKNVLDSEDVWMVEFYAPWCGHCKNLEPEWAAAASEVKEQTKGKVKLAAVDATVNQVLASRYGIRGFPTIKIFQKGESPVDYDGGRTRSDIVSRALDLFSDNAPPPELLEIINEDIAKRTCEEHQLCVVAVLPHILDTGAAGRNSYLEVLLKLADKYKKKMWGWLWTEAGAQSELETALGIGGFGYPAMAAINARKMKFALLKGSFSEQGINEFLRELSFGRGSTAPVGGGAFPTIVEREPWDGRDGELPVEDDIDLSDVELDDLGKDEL
The depositor's hits bear a star; ? = inconclusive; . = not tested or not shown.

SMILES	C2C12 statin	PDI inh	Cneo AK release	DENV2 CPE	CFTR F508del cor	ERp5 inh
CCC(=O)N1C[C@@H](C)[C@@H](OC)CN(C)C(=O)c2cc(NC(=O)c3cnccn3)ccc2OC[C@@H]1C	4	.	-6	4	-1	-3
COCCN(C(=O)COC(=O)CCOc1ccccc1)c1c(N)n(Cc2ccccc2)c(=O)[nH]c1=O	2	-1	0	-5	-3	0
CC=Cc1ccc2n(c1=O)C[C@H]1[C@H](CO)[C@@H](C(=O)N3CCN(C)CC3)N(Cc3ccccc3OC)[C@@H]21 (mixture of isomers)	-13	.	.	6	3	.
O=C(N[C@H]1CC[C@H](CCNC(=O)C2CCCCC2)O[C@@H]1CO)c1ccncc1	-9	.	-3	28*	-3	5
COCCNC(=O)C(c1ccc(C)o1)N(Cc1ccc(OC)cc1)C(=O)Cn1nnc2ccccc21 (stereo not drawn)	104*	-3	2	.	.	.
COc1ccc(N2CN=C3SCC(=O)N3C2)cc1	106*	-8	2	.	.	.
CC(=O)n1cc([C@@H]2C=C(C(=O)N3CCN(Cc4ccccc4)CC3)O[C@H](OCc3ccc(CO)cc3)C2)c2ccccc21	86*	1	0	-12	4	6
O=C(C[C@@H]1CC[C@H]2[C@@H](COC[C@@H](O)CN2C(=O)c2cnccn2)O1)NCc1ccc(F)cc1	-11	.	-1	-5	1	1
Cc1ccc(S(=O)(=O)Nc2ccc3c(c2)C(=O)N([C@H](C)CO)C[C@H](C)[C@@H](CN(C)Cc2ccc(C(=O)Nc4ccccc4N)cc2)O3)cc1	.	.	.	20*	-1	-1
Cc1cc(C(=O)Nc2ccccc2)c2ccccc2n1	6	4	0	-2	.	-3
COc1ccc(CC(=O)NC(=S)Nc2cccc(C)c2)cc1	.	-4	.	-1	1	-1
CO[C@H]1CN(C)C(=O)c2cc(NC(=O)Nc3ccccc3)ccc2OC[C@@H](C)N(C(=O)CC2CC2)C[C@@H]1C	-1	.	2	-3	-2	6
O=C(COC(=O)C1CC2C=CC1C2)NCc1ccco1 (stereo not drawn)	101*	11	5	.	.	.
CC(=O)N1CCN(c2nc(-c3ccco3)c3c(c2C#N)CC(C)(C)SC3)CC1	-3	6	-2	.	.	.
O=C(/C=C/c1cn(CC(O)CN2CCCCC2)c2ccccc12)c1ccccc1 (stereo not drawn)	.	-1	.	27*	-1	3
CO[C@@H]1CN(C)C(=O)c2ccc(NC(=O)C3CC3)cc2OC[C@H](C)N(C(=O)CN(C)C)C[C@H]1C	-9	.	0	-5	1	-5
Cc1ccc(S(=O)(=O)c2cccc(S(=O)(=O)N3CCCC3)c2)cc1S(=O)(=O)N1CCCC1	90*	1	-3	.	.	.
CC1CC(C)CN(C(=O)COC(=O)c2ccc([N+](=O)[O-])o2)C1 (stereo not drawn)	8	-3	1	-3	3	-3
C[C@@H]1CN([C@H](C)CO)C(=O)c2cc(NC(=O)c3ccncc3)ccc2O[C@@H](C)CCCCO[C@H]1CN(C)C(=O)c1ccccc1	62	.	.	.	3	.
NNC(=O)c1cc(C2CC2)nc2ccc(Br)cc12	2	-3	1	3	1	1
C[C@@H]1CN([C@@H](C)CO)C(=O)Cc2cc(N(C)C)ccc2O[C@H]1CN(C)C(=O)Nc1ccc2c(c1)OCO2	-6	.	-6	30*	0	-1
N#C[C@H]1[C@@H](c2ccccc2-c2ccccc2)[C@@H](CO)N1C(=O)Cc1ccncc1	.	.	.	3	-1	0
COc1cccc(C2C(C#N)=C(N)Oc3cc(C)n(Cc4ccco4)c(=O)c32)c1 (stereo not drawn)	142*	-7	7	.	.	.
COc1cc(Cl)ccc1NC(=O)COc1ccccc1C(=O)N1CCN(c2ccc(O)cc2)CC1	122*	2	-6	.	.	.
C#Cc1ccc(NC(=O)C2(C)CCN2C(=O)c2cc(C)n(C)n2)cc1 (stereo not drawn)	3	1	2	0	8.1*	5
SMILES	C2C12 statin	PDI inh	Cneo AK release	DENV2 CPE	CFTR F508del cor	ERp5 inh
COc1cc(OC)cc(-c2c(-c3cccs3)c3cc(-c4ccc5c(c4)OCO5)ccc3n2C)c1	-17	0	-1	14	3	-7
CN(C)S(=O)(=O)c1ccc(C(=O)OCC(=O)NCc2ccccc2)cc1	-4	2	0	-2	-2	-2
CCOC(=O)c1c(S(=O)(=O)NCc2cccs2)c(C)n(C)c1C	2	-5	7	1	5	-6
O=C(C[C@@H]1C[C@@H]2c3cc(NC(=O)CC4CC4)ccc3O[C@@H]2[C@H](CO)O1)NCc1ccccn1	-8	.	1	-10	-1	3
C[C@@H]1CN([C@H](C)CO)C(=O)c2cc(NC(=O)CCCN(C)C)ccc2O[C@@H](C)CCCCO[C@H]1CN(C)C(=O)Nc1ccc(F)cc1	.	.	-1	2	3	5
COCC(=O)N1CCC2(CC1)CN(Cc1ccccc1F)[C@H](CO)c1[nH]c3cc(OC)ccc3c12	.	.	.	3	1	0
CO[C@H](CN(C)S(=O)(=O)c1ccc(C)cc1)[C@H](C)CN([C@H](C)CO)S(=O)(=O)c1cccc(Cl)c1	-1	.	11	3	3	5
COc1cc(C2=NOC(C(=O)NCc3cccs3)C2)cc(OC)c1OC (stereo not drawn)	87*	2	0	.	.	.
CCCNS(=O)(=O)c1ccc(CCC(=O)NCc2ccc3c(c2)OCO3)cc1	.	-11	3	.	.	.
C[C@H](CO)N1C[C@H](C)[C@@H](CN(C)Cc2ccccc2)Oc2ccc(NC(=O)C3CC3)cc2C1=O	-24	.	-1	0	1	0
CN(C)CC(=O)N1[C@@H](C#N)[C@H](c2ccc(C#CC3CCCC3)cc2)[C@@H]1CO	-1	.	7	23*	-2	0
Cc1ccc(S(=O)(=O)Nc2ccc3c(c2)C(=O)N([C@H](C)CO)C[C@H](C)[C@H](CN(C)C(=O)Nc2ccc(C(F)(F)F)cc2)OCCCC[C@H](C)O3)cc1	.	.	-1	53*	0	-5
